Columns and labels:
Assay type in all cases: functional
[1] = system: VCaP; test: Antiproliferative activity against human VCaP cells assessed as T/C value at 3.2 x 10^-3 uM incubated for 96 hrs by propidium iodide based 2D monolayer assay
Procedure, shortened: (§1)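 VCaP cells in RPMI 1640 with 10% FCS at 37 °C, 5% CO2, seeded 4,000–20,000 cells/well and left 24 h before dosing. Compounds from DMSO stocks were diluted in half-log steps in medium, 10 concentrations 0.0032–100 μM, triplicate wells, max 0.3% DMSO. After 96 h, cells were washed, stained with 7 μg/ml propidium iodide plus 0.1% Triton X-100 for 1–2 h at room temperature, and fluorescence read at ex 530/em 620 nm.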

[2] = system: CWR22R; test: Antiproliferative activity against human 22Rv1 cells assessed as T/C value at 1 uM incubated for 96 hrs by propidium iodide based 2D monolayer assay
Procedure, shortened: (§2)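 Cells were kept in RPMI 1640 with 25 mM HEPES, 10% FCS and gentamicin at 37 °C under 5% CO2, and plated at 4,000-20,000 cells/well. After 24 h recovery, compound in medium or medium alone (control wells) was added at 10 half-log concentrations from 0.0032 to 100 µM, in triplicate, with at most 0.3% DMSO. After 96 h, wells were PBS-washed, stained with 7 µg/ml PI and 0.1% Triton X-100, and fluorescence read at 530/620 nm. IC50 came from a 4-parameter fit, geometric mean.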

[3] = system: DU-145; test: Antiproliferative activity against human DU145 cells assessed as T/C value at 1 x 10^2 uM incubated for 96 hrs by propidium iodide based 2D monolayer assay; procedure, shortened: as §2
[4] = system: CWR22R; test: Antiproliferative activity against human 22Rv1 cells assessed as T/C value at 1 x 10^2 uM incubated for 96 hrs by propidium iodide based 2D monolayer assay; procedure, shortened: as §2
[5] = system: VCaP; test: Antiproliferative activity against human VCaP cells assessed as T/C value at 1 uM incubated for 96 hrs by propidium iodide based 2D monolayer assay; procedure, shortened: as §2
[6] = system: VCaP; test: Antiproliferative activity against human VCaP cells assessed as T/C value at 1 x 10^1 uM incubated for 96 hrs by propidium iodide based 2D monolayer assay; procedure, shortened: as §2
[7] = system: DU-145; test: Antiproliferative activity against human DU145 cells assessed as T/C value at 1 x 10^-2 uM incubated for 96 hrs by propidium iodide based 2D monolayer assay
Procedure, shortened: as §2, with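 “After” for “Cells were kept in RPMI 1640 with 25 mM HEPES, 10% FCS and gentamicin at 37 °C under 5% CO2, and plated at 4,000-20,000 cells/well. After”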

[8] = system: LNCaP; test: Antiproliferative activity against human LNCAP cells assessed as T/C value at 3.2 uM incubated for 96 hrs by propidium iodide based 2D monolayer assay; procedure, shortened: as §2
[9] = system: LNCaP; test: Antiproliferative activity against human LNCAP cells assessed as T/C value at 1 x 10^2 uM incubated for 96 hrs by propidium iodide based 2D monolayer assay; procedure, shortened: as §2
[10] = system: VCaP; test: Antiproliferative activity against human VCaP cells assessed as T/C value at 3.2 x 10^-1 uM incubated for 96 hrs by propidium iodide based 2D monolayer assay; procedure, shortened: as §1
[11] = system: LNCaP; test: Antiproliferative activity against human LNCAP cells assessed as T/C value at 3.2 x 10^-2 uM incubated for 96 hrs by propidium iodide based 2D monolayer assay; procedure, shortened: as §2
[12] = system: VCaP; test: Antiproliferative activity against human VCaP cells assessed as T/C value at 3.2 uM incubated for 96 hrs by propidium iodide based 2D monolayer assay; procedure, shortened: as §2
[13] = system: DU-145; test: Antiproliferative activity against human DU145 cells assessed as T/C value at 3.2 x 10^1 uM incubated for 96 hrs by propidium iodide based 2D monolayer assay; procedure, shortened: as §2
[14] = system: DU-145; test: Antiproliferative activity against human DU145 cells assessed as T/C value at 3.2 x 10^-3 uM incubated for 96 hrs by propidium iodide based 2D monolayer assay
Procedure, shortened: as §2, with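 “After” for “Cells were kept in RPMI 1640 with 25 mM HEPES, 10% FCS and gentamicin at 37 °C under 5% CO2, and plated at 4,000-20,000 cells/well. After”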

[15] = system: DU-145; test: Antiproliferative activity against human DU145 cells assessed as reduction in cell growth incubated for 96 hrs by propidium iodide based 2D monolayer assay; details: DU-145, 96 h
Procedure, shortened: as §2, with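 “After” for “Cells were kept in RPMI 1640 with 25 mM HEPES, 10% FCS and gentamicin at 37 °C under 5% CO2, and plated at 4,000-20,000 cells/well. After”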

[16] = system: VCaP; test: Antiproliferative activity against human VCaP cells assessed as reduction in cell growth incubated for 96 hrs by propidium iodide based 2D monolayer assay; procedure, shortened: as §1
[17] = system: LNCaP; test: Antiproliferative activity against human LNCAP cells assessed as T/C value at 3.2 x 10^-1 uM incubated for 96 hrs by propidium iodide based 2D monolayer assay; procedure, shortened: as §2
[18] = system: CWR22R; test: Antiproliferative activity against human 22Rv1 cells assessed as reduction in cell growth incubated for 96 hrs by propidium iodide based 2D monolayer assay; details: 22Rv1, 96 h
Procedure, shortened: as §2, with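 “After” for “Cells were kept in RPMI 1640 with 25 mM HEPES, 10% FCS and gentamicin at 37 °C under 5% CO2, and plated at 4,000-20,000 cells/well. After”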

[19] = system: CWR22R; test: Antiproliferative activity against human 22Rv1 cells assessed as T/C value at 1 x 10^-2 uM incubated for 96 hrs by propidium iodide based 2D monolayer assay; procedure, shortened: as §2
[20] = system: LNCaP; test: Antiproliferative activity against human LNCAP cells assessed as T/C value at 1 uM incubated for 96 hrs by propidium iodide based 2D monolayer assay; procedure, shortened: as §2
[21] = system: CWR22R; test: Antiproliferative activity against human 22Rv1 cells assessed as T/C value at 3.2 x 10^-2 uM incubated for 96 hrs by propidium iodide based 2D monolayer assay; procedure, shortened: as §2
[22] = system: CWR22R; test: Antiproliferative activity against human 22Rv1 cells assessed as T/C value at 3.2 uM incubated for 96 hrs by propidium iodide based 2D monolayer assay; procedure, shortened: as §2
[23] = system: LNCaP; test: Antiproliferative activity against human LNCAP cells assessed as T/C value at 1 x 10^1 uM incubated for 96 hrs by propidium iodide based 2D monolayer assay; procedure, shortened: as §2
[24] = system: CWR22R; test: Antiproliferative activity against human 22Rv1 cells assessed as T/C value at 3.2 x 10^1 uM incubated for 96 hrs by propidium iodide based 2D monolayer assay; procedure, shortened: as §2
[25] = system: LNCaP; test: Antiproliferative activity against human LNCAP cells assessed as T/C value at 1 x 10^-2 uM incubated for 96 hrs by propidium iodide based 2D monolayer assay; procedure, shortened: as §2
[26] = system: CWR22R; test: Antiproliferative activity against human 22Rv1 cells assessed as T/C value at 1 x 10^1 uM incubated for 96 hrs by propidium iodide based 2D monolayer assay; procedure, shortened: as §2
[27] = system: DU-145; test: Antiproliferative activity against human DU145 cells assessed as T/C value at 3.2 x 10^-2 uM incubated for 96 hrs by propidium iodide based 2D monolayer assay
Procedure, shortened: as §2, with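 “After” for “Cells were kept in RPMI 1640 with 25 mM HEPES, 10% FCS and gentamicin at 37 °C under 5% CO2, and plated at 4,000-20,000 cells/well. After”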

[28] = system: CWR22R; test: Antiproliferative activity against human 22Rv1 cells assessed as T/C value at 3.2 x 10^-1 uM incubated for 96 hrs by propidium iodide based 2D monolayer assay; procedure, shortened: as §2
[29] = system: VCaP; test: Antiproliferative activity against human VCaP cells assessed as T/C value at 1 x 10^-1 uM incubated for 96 hrs by propidium iodide based 2D monolayer assay; procedure, shortened: as §2
[30] = system: VCaP; test: Antiproliferative activity against human VCaP cells assessed as T/C value at 1 x 10^-2 uM incubated for 96 hrs by propidium iodide based 2D monolayer assay; procedure, shortened: as §2
[31] = system: LNCaP; test: Antiproliferative activity against human LNCAP cells assessed as T/C value at 3.2 x 10^-3 uM incubated for 96 hrs by propidium iodide based 2D monolayer assay; procedure, shortened: as §2
[32] = system: DU-145; test: Antiproliferative activity against human DU145 cells assessed as T/C value at 1 uM incubated for 96 hrs by propidium iodide based 2D monolayer assay
Procedure, shortened: as §2, with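 “After” for “Cells were kept in RPMI 1640 with 25 mM HEPES, 10% FCS and gentamicin at 37 °C under 5% CO2, and plated at 4,000-20,000 cells/well. After”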

| Compound | T/C [1] | T/C [2] | T/C [3] | T/C [4] | T/C [5] | T/C [6] | T/C [7] | T/C [8] | T/C [9] | T/C [10] | T/C [11] | T/C [12] | T/C [13] | T/C [14] | IC50 [15] | IC50 [16] | T/C [17] | IC50 [18] | T/C [19] | T/C [20] | other results |
| --- | --- | --- | --- | --- | --- | --- | --- | --- | --- | --- | --- | --- | --- | --- | --- | --- | --- | --- | --- | --- | --- |
| CC(O)(COc1cccc(S(F)(F)(F)(F)F)c1)C(=O)Nc1ccc([N+](=O)[O-])c(C(F)(F)F)c1 (racemic) | 103 - 109% | 101 - 109% | 1% | 2 - 3% | 94 - 108% | 22% | 115 - 122% | 54 - 71% | 1 - 2% | 94 - 113% | 92 - 95% | 81 - 87% | 1% | 111 - 116% | 7.4 µM | 5.3 µM | 100 - 103% | 5.4 µM | 100 - 106% | 84 - 93% | IC70 [15]: 7.24 to 8.54 µM; IC70 [16]: 7.82 to 8.69 µM; IC70 [18]: 5.77 to 6.98 µM; T/C [21]: 108 - 110%; T/C [22]: 62 - 92%; T/C [23]: 1 - 3%; T/C [24]: 2%; T/C [25]: 94 - 104%; T/C [26]: 13 - 14%; T/C [27]: 116 - 124%; T/C [28]: 107 - 111%; T/C [29]: 94 - 115%; T/C [30]: 97 - 108%; T/C [31]: 92 - 98%; T/C [32]: 122 - 125% |
| CC(O)(COc1cc(C(F)(F)F)cc(C(F)(F)F)c1)C(=O)Nc1ccc(S(F)(F)(F)(F)F)cc1 (racemic) | 101% | 108% | 1% | 4% | 88% | 23% | 103% | 26% | 3% | 87% | 100% | 37% | 5% | 102% | 8.6 µM | 2.6 µM | 93% | 7 µM | 99% | 90% | IC70 [15]: 9.21 µM; IC70 [16]: 4.53 µM; IC70 [18]: 8.27 µM; T/C [21]: 99%; T/C [22]: 103%; T/C [23]: 6%; T/C [24]: 8%; T/C [25]: 88%; T/C [26]: 16%; T/C [27]: 105%; T/C [28]: 109%; T/C [29]: 99%; T/C [30]: 95%; T/C [31]: 90%; T/C [32]: 118% |
| CC(O)(COc1ccccc1C(F)(F)F)C(=O)Nc1ccc(S(F)(F)(F)(F)F)cc1 (racemic) | 97 - 98% | 9 - 81% | 1% | 1 - 2% | 58 - 85% | 11 - 28% | 103 - 119% | 2 - 7% | 1 - 2% | 73 - 91% | 88 - 94% | 19 - 45% | 4% | 102 - 112% | 7.1 µM | 3.1 µM | 83 - 84% | 1.4 µM | 99 - 104% | 25 - 60% | T/C [21]: 100 - 108%; T/C [22]: 2 - 9%; T/C [23]: 1 - 2%; T/C [24]: 1 - 3%; T/C [25]: 85 - 89%; T/C [26]: 1 - 6%; T/C [27]: 108 - 125%; T/C [28]: 69 - 110%; T/C [29]: 75 - 96%; T/C [30]: 87 - 102%; T/C [31]: 91 - 100%; T/C [32]: 88 - 127% |

Reference: ChEMBL document CHEMBL4364301 (Eur J Med Chem, 2019)
